Source: PubChem (several laboratories)
Sampled rows, rich in hits. Any-hit rate of the full collection: about 2.2%.
ARFGAP1 inh: inhibitors of rat ARFGAP1 GAP activity, primary screen, biochemical, fluorescence polarization, GDP tracer. inhibition, % at 16.5 µM. 0.26% of 360,000 active. AID 651572, 2012. Arfgap1-stimulated ARF1 GTP hydrolysis, GDP FP detection. ADP-ribosylation factor GTPase-activating protein 1 (Rattus norvegicus), Q62848;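 active = inhibition above a per-plate limit, mean inhibition of low control wells plus 3 SD, cut at about 25% in these data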;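 also: 0% = DMSO wells with enzyme and 100% = wells lacking Arfgap1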
Target sequence (Q62848 1-136 limits assumed): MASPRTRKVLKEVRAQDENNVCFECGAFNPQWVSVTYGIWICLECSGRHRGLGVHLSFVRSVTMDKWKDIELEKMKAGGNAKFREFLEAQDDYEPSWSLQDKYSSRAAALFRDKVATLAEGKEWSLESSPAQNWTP
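Assay system: Rat Arfgap1 GAP domain (His6, aa 1-136), purified enzyme | Buffer or medium: HEPES 25 mM pH 7.5, NaCl 150 mM, MgCl2, DTT | Schedule: GTP hydrolysis reaction 2 h at 25 °C | Signal: FP of antibody-bound GDP Alexa 633 tracer, ex 620/em 688 nm | Measure: Percent inhibition of Arfgap1-stimulated GTP hydrolysis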
NadD block: inhibitors of S. aureus NadD, primary screen, biochemical, colorimetric, uHTS; 0.78% of 360,000 active; Nicotinate-nucleotide adenylyltransferase NadD (Staphylococcus aureus N315); purified NadD enzyme, colorimetric absorbance read-out; inhibition, % at 20 µM; AID 602399, 2012; in the data active = inhibition above about 26%
rCAG RNA binder: binders of r(CAG) RNA repeats, primary screen, biochemical, fluorescence; 1.3% of 370,000 active; r(CAG) RNA repeat, TO-PRO-1 dye displacement fluorescence; inhibition, % at 3 µM;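 active = inhibition above the plate cutoff, the mean of all test compounds on that plate plus 3 SD, cut at about 35% in these data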;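 also: 0% = DMSO alone and 100% = 100 µM mitoxantrone as full dye displacement; higher means more dye released from RNA so lower well fluorescence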
ASAP1 GAP inh: inhibitors of human ASAP1 ArfGAP activity, primary screen, biochemical, fluorescence polarization. AID 624377, 2012. Arf-GAP with SH3 domain, ANK repeat and PH domain-containing protein 1 (Homo sapiens), …. inhibition, % at 16.5 µM. 0.19% of 360,000 active. ASAP1-stimulated ARF1 GTP hydrolysis, GDP FP detection; in the data active = inhibition above about 25%;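 also: 0% = vehicle with enzyme and substrate and 100% = no enzyme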
NadD inh conf: inhibitors of S. aureus NadD, confirmation, biochemical, colorimetric, single concentration. shares compounds with NadD block. purified S. aureus NadD, colorimetric enzyme assay. inhibition, % at 20 µM. 13% of 2,000 active. AID 624309, 2012; in the data active = inhibition mostly above about 42%, no sharp cut-off; inactive = mostly below about 42%
An asterisk follows results filed as active; x = not tested or not shown; ! = not confirmed by another sample.

SMILES	ARFGAP1 inh	NadD block	rCAG RNA binder	ASAP1 GAP inh	NadD inh conf
COC(=O)[C@H]1C[C@@]2(N3CCCCC3)c3ccccc3N[C@H]2N1S(=O)(=O)c1ccc(C)cc1	x	x	4.7	x	x
Cn1c(SCC(=O)N2c3ccccc3CCc3ccccc32)nnc1-c1cc2ccccc2cc1O	5.8	56.1*	23.2	9.0	51.6*
CC(=O)c1ccc2c(c1)C1C=CCC1C(c1ccc(S(=O)(=O)N3CCOCC3)cc1)N2 (centres undefined)	12.8	29.0	31.0	4.5	x
Nc1ccc2nc(-c3ccc(-c4nc5ccc(N)cc5[nH]4)cc3)[nH]c2c1	24.3	x	12.4	2.3	x
N#C/C(=C/c1cn(-c2ccccc2)nc1-c1cccc(OCc2ccccc2)c1)C(=O)NCCCn1ccnc1	3.4	40.8*	9.0	-1.6	-1.7
CCNC(=S)NNC(=O)c1cc(-c2cccnc2)nc2ccccc12	4.7	-3.3	9.7	-3.5	x
COc1ccc(Br)cc1/C=N/Nc1cccc(C(=O)O)c1	2.0	24.1	21.8	4.3	x
S=c1nc[nH]c2c1sc1nc(N3CCOCC3)c3c(c12)CCCC3	1.8	32.8*	9.8	8.9	-2.0
Cc1ccc(N2CC(C(=O)Nc3nnc(SCC(=O)Nc4cc(C)on4)s3)CC2=O)cc1 (centres undefined)	-1.7	39.0*	3.9	-3.7	2.2
CCOC(=O)c1sc(NC(=O)c2cc(-c3ccc(C)cc3)nc3ccccc23)c(C#N)c1C	15.3	41.9*	15.3	2.7	11.2
O=C(Cc1csc(Nc2nc(=S)[nH]c3ccccc23)n1)N1CCN(c2cccc(C(F)(F)F)c2)CC1	-1.7	33.3*	5.0	17.6	7.6
CCOc1ccc(C2=C(C=Nc3c(C)n(C)n(-c4ccccc4)c3=O)C(c3ccc(F)cc3)c3ccccc3O2)cc1 (centres undefined)	x	45.6*	x	x	14.1
COc1ccc2cc3[n+](cc2c1O)CCc1cc2c(cc1-3)OCO2	6.2	41.4*	17.0	-1.5	32.5
CC(=O)Nc1ccc(S(=O)(=O)Nc2nc3ccccc3nc2N2CCOCC2)cc1	11.0	-0.1	2.7	-10.4	x
Cc1ccc2c(C)nc(/N=C(\N)NC(=O)N3c4ccccc4Sc4ccccc43)nc2c1	4.5	26.4	7.2	-4.7	x
CCOc1ccc2c(c1)c(N=Nc1cccc(C(=O)O)c1)c(O)n2C	8.6	2.1	11.0	0.3	x
O=C(Cc1csc(Nc2nc(=S)[nH]c3ccccc23)n1)NCc1cccc(Cl)c1	8.1	32.1*	5.1	3.6	2.4
COc1ccc(S(=O)(=O)N2CCCCCC2)cc1NC(=O)c1c2c(nc3ccccc13)CCN(Cc1ccccc1)C2	10.6	4.7	11.3	3.3	x
Cc1nc(Nc2ccc(Cl)c(Cl)c2)sc1C(/C=C/c1ccc2c(c1)OCO2)=NNc1ccc([N+](=O)[O-])cc1[N+](=O)[O-]	6.2	48.1*	8.0	5.7	0.2
CC(C)c1ccc(/C=N/NC(=O)c2nnn(-c3nonc3N)c2CSC2=NCCS2)cc1	-0.1	31.8*	9.1	17.3	21.5
Cc1[nH]c2ccccc2c1CC(=O)Nc1ccc(Nc2cccnc2)c(-c2cc(C(F)(F)F)cc(C(F)(F)F)c2)c1	10.6	x	6.3	8.1	x
COc1ccc(/C=C2\Oc3cc(OCC(=O)N4CCC(C(=O)O)CC4)ccc3C2=O)c(OC)c1	x	-1.1	x	x	x
CCNC(=S)NNC(=O)c1cc(-c2cccc(OCC)c2)nc2ccccc12	-0.7	2.0	29.1	3.9	x
COc1ccc(-c2nn(-c3ccccc3)cc2C(=O)N/N=C/c2ccc([N+](=O)[O-])o2)cc1	-0.6	30.7*	2.5	-0.5	7.3
Cc1cccc(N2CC(C(=O)Nc3nnc(SCCC4OCCO4)s3)CC2=O)c1 (centres undefined)	-2.5	41.5*	18.5	14.8	19.4
CCN1CCN(c2cc(C)c3cc(NC(=O)c4cccnc4Cl)ccc3n2)CC1	7.0	3.8	-6.5	3.2	x
NC(CSC1(c2ccc(Cl)cc2)c2ccccc2-c2ccccc21)C(=O)O (centres undefined)	-2.5	41.0*	19.3	-1.7	57.2*
COC(=O)[C@]12C[C@H](CC(=O)N3CCN(C(=O)C4CC4)CC3)C(=O)N(Cc3cccc4ccccc34)C1=C[C@H](C1CCCC1)O[C@@H]2C	x	x	9.4	x	x
